Data set [1] deals with MS2 coat protein. Put plainly: apparent Kd, MS2 coat protein; higher = weaker binding; RNA-MaP array. In a few lines: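 Binding of fluorescently labeled MS2 coat protein, at 1.5 nM to 3 μM and room temperature, was measured with or without input ligand on designed RNAs transcribed on an Illumina sequencing chip from sequenced DNA templates. Apparent Kd was defined as the median of per-cluster binding-curve fits. No design measured on fewer than 10 clusters was kept.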

Data set [2] relates to MS2 coat protein. Put plainly: apparent Kd, MS2 coat protein; higher = weaker binding; RNA-MaP array; FMN 200 µM where present. An outline of the steps: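 The apparent Kd is the median of filtered binding-curve fits, one per cluster, to green signal normalised to red-channel RNA signal and control-cluster median Fmax. The clusters were on Illumina sequencing chips, and stalled E. coli RNA polymerase had transcribed the designs on them. Titration used SNAP-549-labelled MS2 coat protein from 0.7 or 1.5 nM, doubling to 3 µM, without and then with constant ligand, in 100 mM Tris-HCl pH 7.5, 80 mM KCl, 4 mM MgCl2, BSA, DTT, yeast tRNA and Tween-20.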

Where [3] appears, read: designed as: OFF switch for flavin mononucleotide, no ligand.
The mark [4] stands for this setting: ligand present: flavin mononucleotide, designed as: OFF switch for flavin mononucleotide.
[5] abbreviates: designed as: ON switch for flavin mononucleotide, no ligand.
Setting [6] is: ligand present: flavin mononucleotide, designed as: ON switch for flavin mononucleotide.

The source of these data is the EternaBench riboswitch data.

Regarding “CGAAUAUAGGCUACGUGUCAUUGAGGCGAUACCAGAUUAUGCCAGAUCCCUUGGCAGCGCCAAACAUGAGGAUCACCCAUGUUCA”, the “apparent Kd” value in the data set on MS2 coat protein [1] (designed as: OFF switch for theophylline, no ligand) was determined as 22.1 nM; with MS2 coat protein [1] (ligand present: theophylline, designed as: OFF switch for theophylline), 29.3 nM.
Consider “UAGUAACAUGAGGAUCACCCAUGUCCGGAUACCAGACAUAUACCAGUCCCUUGGCAGCCGCCAGUUAAAAUCUAACACAAAAGUU”, for which the “apparent Kd” value with MS2 coat protein [1] (designed as: ON switch for theophylline, no ligand) was determined as 46.2 nM; in the data set with MS2 coat protein [1] (ligand present: theophylline, designed as: ON switch for theophylline) it was 21.5 nM.
Turning to “UACUCAAGAGUAAGGAUAUAGAACCAAAUAGCGGACUAGAAGGUACAUGAGGAUCACCCAUGUCAAAGACAGAA”, the entries for the “apparent Kd” value with MS2 coat protein [1] (setting [3]) and in the data set on MS2 coat protein [1] (setting [4]) were 7.44 nM and 7.19 nM, respectively.
As for “CAACUAAAGGAGAAGGCUAACAUGAGGAUCACCCAUGUCCGCGUGUCCGCUUAUAAUGCGCGCAUAGAGGAUAUCCCAAGUUUA”, the “apparent Kd” value in the data set on MS2 coat protein [1] (setting [5]) came to 21.4 nM; in the data set with MS2 coat protein [1] (setting [6]) it was 13.6 nM.
Consider “CAACAGGAGCAGAAGGUCCAACUCAUAAAUACGGAAGGAUAUGCGUGACCAACUAAAGAAACAUGAGGAUCACCCAUGUAAGCG”, for which the figures for the “apparent Kd” value in the data set with MS2 coat protein [1] (setting [5]) and in the data set with MS2 coat protein [1] (setting [6]) were 10.7 nM and 7.53 nM, respectively.
The corresponding values for “UACAUGAGGAUCACCCAUGUGUGUAGCUAUUACUGUUACAUCUAGGAUAUGUCGGGAACUCAACAACAGAAGGAGAUAGAAGGA” are 48.8 nM and 33.8 nM.
On to “UUCCUGAAAGGAUAUACCUGGCCCGUGAACUGGAUAAAAGCACAUGAGGAUCACCCAUGUAGAAGGUUCGAUUA”, for which the “apparent Kd” value in the data set with MS2 coat protein [1] (setting [3]) was found to be 7.14 nM; in the data set on MS2 coat protein [1] (setting [4]), 7.02 nM.
The corresponding values for “UAGGUUAGGUAGAAGGGCAAGUAAUUCCACAUGAGGAUCACCCAUGUUCCUGUUUGGGAGGCUGUGCAGGAUAUACGAAAAUAA” are 117 nM and 153 nM.
Consider “AAUGUACAUGAGGAUCACCCAUGUCGUCUACUUAGAGGAUAUGAUUGGUUACCCAGCUGAUCAGAAGGCUACCGUC”, for which the figures for the “apparent Kd” value in the data set on MS2 coat protein [1] (setting [5]) and in the data set on MS2 coat protein [1] (setting [6]) were 14.1 nM and 11.9 nM, respectively.
The corresponding values for “GUCCUACAUGAGGAUCACCCAUGUGGUCGUGGUAUAGGAUAUUAGGACUUUGUAAUCAGUUAAGAAGGAUAUCACU” are 60.1 nM and 17.4 nM.
As for “GACUACCAGUAAGGAUAUGCUCUUAUAAAAGGAGCAGAAGGUACCUGUGACGCCUACGGGCGACAUGAGGAUCACCCAUGUUCU”, the “apparent Kd” value was 692 nM in the data set with MS2 coat protein [1] (setting [5]) and 386 nM in the data set on MS2 coat protein [1] (setting [6]).
In the case of “GACGAGGAACCAAAGGAUAUACACAUAAACACAUGAGGAUCACCCAUGUAUUAGAGGAUAAACAUGUAGAAGGUUGAUACGGCGUG”, the “apparent Kd” value worked out at 48.7 nM in the data set with MS2 coat protein [1] (setting [5]) and 36.9 nM in the data set on MS2 coat protein [1] (setting [6]).
Take “UGAUCUGUCGCAGGAUAUUACGUUCGGGAUCUCACAUGAGGAUCACCCAUGUAAGAAGGGCGAACAGCAUUCCGGGUCGGGCAA”: the “apparent Kd” value in the data set with MS2 coat protein [2] (setting [3]) is 19.6 nM; in the data set on MS2 coat protein [2] (setting [4]), 75.4 nM.
“UUUUAACAUGAGGAUCACCCAUGUGAGGAUAUCGAAAUUUAUAUUAAUAUUUUUAAUACGAGAAGGCACAUUUU”: the “apparent Kd” value came to 47.2 nM with MS2 coat protein [2] (setting [3]) and 73.6 nM in the data set with MS2 coat protein [2] (setting [4]).
The corresponding values for “AAAACGUGAGGAUAUGCACCCACCAAGGUUUUUCGGGUACGACAUGAGGAUCACCCAUGUAGAAGGCACGCAAA” are 27.6 nM and 21.2 nM.
For “AGAGUUUCGUUGUGACCCAUUCACAUGAGGAUCACCCAUGUAGAGGAUAUAAGUCACCACGGUACUUAGAAGGCUGCAGGUGUG”, in that order: 6.83 nM and 12.5 nM.
As for “UUUAUUAGUUAGAAGGCUUGAUGAAUUACAAUGGACAUGAGGAUCACCCAUGUGUAUUCAUGUCAAGAGGAUAUAGUCAUAUAU”, the “apparent Kd” value was 39.1 nM in the data set with MS2 coat protein [2] (setting [5]) and 17.7 nM with MS2 coat protein [2] (setting [6]).
For the sequence “UGUCGGAGCAGAGGAUAUUACAUGAGGAUCACCCAUGUAUGAACGAAUAGCUGGAAACAGCAAUGUAAGAAGGCUGCUCCGACA”, the “apparent Kd” value is 6 nM in the data set on MS2 coat protein [2] (setting [3]) and 10.4 nM with MS2 coat protein [2] (setting [4]).
With “GCGAUUUUGUAAGGAUAUACACGAGUUUCAAGUGUAGAAGGUACUUACAUGAGGAUCACCCAUGUAUACAUGGAUAAUAGUCGC”, the “apparent Kd” value was 548 nM with MS2 coat protein [2] (setting [5]) and 84.2 nM in the data set with MS2 coat protein [2] (setting [6]).
For the sequence “UGAUACUGAGAGAAGGUUCAAACUACAUAUUGCAUACAUGAGGAUCACCCAUGUUGGUGAAUAAGAAAGGAUAUUUUACUAUAU”, the “apparent Kd” value amounted to 47 nM with MS2 coat protein [2] (setting [3]) and 32.8 nM in the data set with MS2 coat protein [2] (setting [4]).
As to “AUCAGCUGGUCAGGAUAUACGUCACUGCGUCAGCAGUGUGGUAAGAUCACAUGAGGAUCACCCAUGUAGAAGGGACGAGCUGAU”, the “apparent Kd” value with MS2 coat protein [2] (setting [3]) turned out to be 14.5 nM; in the data set with MS2 coat protein [2] (setting [4]) it was 286 nM.
Regarding “GGAUGACAAAGUCAUCCUAAACGAACAUGAGGAUCACCCAUGUAGGAUAUGCAACUCAAAGAGUUGCAGAAGGACAUGUGCCUU”, the “apparent Kd” value came out at 37.2 nM with MS2 coat protein [2] (setting [3]) and 230 nM with MS2 coat protein [2] (setting [4]).
For “AAAAACUAAGGAUAUACAUGAGGAUCACCCAUGUAAAAAAUGCAUGGGAAAACCUCAUGUAGAAGGUAGAAAAA”, in that order: 20.6 nM and 17.2 nM.
